Scp-1 inhibitor – Scp-1 phosphatase inhibitors, primary screen, biochemical, colorimetric, uHTS; inhibition, % at 20 µM; 340,000 tested, 0.88% active; Recombinant Scp1, phosphopeptide, malachite green phosphate absorbance; Carboxy-terminal domain RNA polymerase II polypeptide A small phosphatase 1 (Homo …; AID 493091, 2011;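 active = inhibition above about 50% at 20 µM, limit read from the data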
Target sequence (Q9GZU7 76-261 limits assumed): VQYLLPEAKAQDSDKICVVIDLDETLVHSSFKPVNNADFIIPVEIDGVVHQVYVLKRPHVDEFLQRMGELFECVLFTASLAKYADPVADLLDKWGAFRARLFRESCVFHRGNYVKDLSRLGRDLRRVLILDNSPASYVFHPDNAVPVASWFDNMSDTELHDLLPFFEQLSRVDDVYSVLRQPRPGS
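Incubation: 45 min enzyme reaction at room temperature / System: truncated SCP-1 phosphatase (76-261aa) / Reagent: Phospho 17-mer peptide substrate / Buffer or medium: Acidic Tris acetate buffer with magnesium and detergent / Signal: absorbance at 630 nm / Doses: one concentration, 20 µM, with 1.0% DMSO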
DNMT1 block – human DNMT1 methyltransferase inhibitors, primary screen, biochemical, molecular beacon, fluorescence, HinP1I cleavage, uHTS; AID 588458, 2011; DNA (cytosine-5)-methyltransferase 1 (Homo sapiens), P26358; inhibition (reported as % activation of signal), % at 10 µM; 360,000 tested, 0.83% active; in the data active = inhibition above about 50%
SUMO1-SIM PPI – modulators of SUMO1 protein-protein interactions, primary screen, biochemical, uHTS | Small ubiquitin-related modifier 1 (Homo sapiens), P63165 | SUMO1 binding to a labelled peptide, TR-FRET, 1 h | inhibition, % at 20 µM | 360,000 tested, 0.33% active; in the data active = inhibition above about 37%
Target sequence (P63165 whole entry, looked up): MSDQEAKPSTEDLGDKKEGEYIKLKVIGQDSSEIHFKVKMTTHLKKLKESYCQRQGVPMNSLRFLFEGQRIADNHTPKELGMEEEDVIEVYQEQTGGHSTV
LMPTP block – LMPTP phosphatase inhibitors, primary screen, biochemical, fluorescence intensity, uHTS. AID 651560, 2012. Low molecular weight phosphotyrosine protein phosphatase (Homo sapiens), P24666. 360,000 tested, 0.22% active. inhibition, % at 20 µM. recombinant LMPTP-A, OMFP fluorogenic substrate;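 active = compounds that cut the enzyme signal by at least half of the control window in the single-dose screen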
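Assay system: LMPTP-A, protein tyrosine phosphatase of low molecular weight / Medium: pH 6.0 Bis-Tris buffer with DTT and Triton X-100 / Schedule: 50 min enzyme reaction at room temperature, protected from light / Measured by: endpoint fluorescence intensity from OMFP dephosphorylation / Read-out basis: % inhibition relative to no-enzyme and uninhibited control wells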
STEP inh – STEP phosphatase inhibitors, primary screen, biochemical, fluorescence intensity, uHTS; recombinant STEP, OMFP fluorogenic substrate; inhibition, % at 20 µM; 360,000 tested, 0.25% active; AID 588621, 2011;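 active = inhibition at 20 µM, scaled per plate between control wells, above about 37%, limit read from the data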
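System: STEP (striatal-enriched tyrosine phosphatase) enzyme, cell-free; medium: Bis-Tris pH 6.0 buffer with DTT, detergent; dosing: 20 µM, 1% DMSO; times: reaction 20 min, ambient temperature; detection: fluorescence, 480/540 nm; read-out basis: normalized % inhibition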
UBC9 SUMO inh – inhibitors of in vitro SUMOylation cascade, primary screen, biochemical, HTRF, uHTS; 290,000 tested, 0.36% active; HTRF SUMOylation assay, SAE1/SAE2 + UBC9; SUMO-conjugating enzyme UBC9 (Homo sapiens), P63279; inhibition, % at 35 µM; AID 2006, 2009; in the data active = inhibition above about 50%, passing the limit was not always enough
STEP conf – STEP phosphatase inhibitor hit confirmation, biochemical, fluorescence intensity, single concentration; shares compounds with STEP inh; recombinant STEP, OMFP fluorogenic substrate; inhibition, % at 20 µM; 520 tested, 32% active; call rule not given here
Hits are given with their value; i = inactive; nt = no result shown. Only some compounds are listed: those with a hit (about 1.9% of all), similar ones and a draw of the others.

SMILES	Scp-1 inhibitor	DNMT1 block	SUMO1-SIM PPI	LMPTP block	STEP inh	UBC9 SUMO inh	STEP conf
Cc1ccc(S(=O)(=O)NCCN2CCOCC2)s1	i	i	i	i	i	i	nt
COC(=O)CSc1nc(C)c2c(n1)CCCC2	i	i	i	i	i	i	nt
NS(=O)(=O)c1ccccc1	i	i	i	i	67.8	i	46.9
Clc1ccc(Cl)c(-c2nc(-c3ccncc3)no2)c1	i	i	i	i	44.0	i	11.8
Cc1ccc(C(=O)Nc2nc(-c3ccco3)c(-c3ccco3)s2)o1	i	i	i	i	i	nt	nt
Cc1nc(NC(N)=S)sc1C(=O)Nc1ccccc1	i	i	i	i	50.1	i	i
Cn1cnnc1SC(C(=O)Nc1cccc(C(F)(F)F)c1)c1ccccc1 (stereo not drawn)	i	i	i	i	i	i	nt
COC(=O)c1ccc([N+](=O)[O-])cc1N1C(=O)C2C3CCC(C3)C2C1=O (stereo not drawn)	i	i	i	i	63.8	i	i
Cc1ccc(CNC(=O)C2CCCN(c3nn4c(=O)cc(C)nc4s3)C2)cc1 (stereo not drawn)	i	i	i	i	i	i	nt
COc1ccc(OC)c(C(=O)c2ccccn2)c1	i	i	i	i	95	i	i
CC(C)CC(=O)Nc1nnc(SCC(=O)NC2CCCCC2)s1	i	i	i	i	i	i	nt
CCOC(=O)N1CCC(N(CCN(C)C)C(=S)Nc2ccc(Oc3ccccc3)cc2)CC1	i	i	i	i	91.6	i	61.3
COc1ccc(CCN2Cc3c(N)cccc3C2=O)cc1OC	i	i	i	i	i	i	nt
Cc1ccc(S(=O)(=O)NCC(=O)N2CCN(c3ccc(F)cc3)CC2)cc1	i	i	i	i	40.5	i	i
CC1=C(C(=O)OC(C)C)[C@@H](c2ccc(C)o2)NC(=O)N1	i	i	i	i	120	i	i
CCC(C)(C(=O)NC1CCCC1)N(Cc1cccs1)C(=O)Cc1cccs1 (stereo not drawn)	i	i	i	i	89.7	i	i
Cc1cc(/C=N/NC(=O)c2ccncc2)c(C)n1-c1ccccc1	i	i	i	i	i	i	nt
COc1cccc(/C(O)=C2/C(=O)C(=O)N(Cc3cccnc3)C2c2ccco2)c1 (stereo not drawn)	i	i	i	i	i	i	nt
c1ccc(Nc2ccnc(Nc3ccccc3)n2)cc1	i	i	i	i	i	i	nt
CCN(CC)C(=O)c1ccccc1NC(=O)c1ccccc1SC	i	i	i	i	43	i	i
CCNC(=O)C1(c2ccccc2)CCCC1	i	i	i	i	i	i	nt
O=C(O)c1ccc(NC(=S)NC(=O)c2ccc(-c3ccc(Br)cc3)o2)cc1	i	i	86.2	79.8	97.0	i	i
O=C(CCl)N1N=C(c2cccs2)CC1c1ccco1 (stereo not drawn)	i	i	i	i	i	i	nt
COc1ccc(/C=C/C(=O)c2ccccc2O)cc1CN1CCOCC1	i	i	i	i	52.3	i	i
Cc1ccc(S(=O)(=O)Nc2cc3c4c(c2)CCN4C(=O)CC3)cc1	i	i	i	i	i	nt	nt
Cn1cc(P(=O)(N2CCOCC2)N2CCOCC2)cc1P(=S)(N1CCOCC1)N1CCOCC1	i	i	i	i	61.7	i	i
COc1ccc(N2C(=O)CSC23C(=O)Nc2ccccc23)cc1OC (stereo not drawn)	i	i	i	i	48	i	i
CCC(C)(C(=O)NC1CCCC1)N(Cc1cccs1)C(C)=O (stereo not drawn)	i	i	i	i	i	i	nt
CN1CCN(Cc2nc3ccccc3c(=O)n2Cc2nc(-c3cccc([N+](=O)[O-])c3)cs2)CC1	i	i	i	i	42.9	i	i
